The chains are these.
B1: tRNA (parent)
chain: GUUCCGUUGGCGUAAUGGUAACGCGUCUCCCUCCUAAGGAGAAGACUGCGGGUUCGAGUCCCGUACGGAACG

Variants at the floor of the assay were thinned out. Where only a bound is given, the exact number is not on record here.

In the series the parent is B1. In words: yeast fitness relative to wild type (ratio to wild type); higher = fitter; tRNA-Arg(CCU), competitive growth, 37 C, YPD. In a few lines: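 Changes in genotype frequencies gave Darwinian fitness relative to wild type. Frequencies were read by 100-nucleotide paired-end sequencing of gene amplicons before and after pooled Saccharomyces cerevisiae strains, carrying tRNA-Arg(CCU) gene variants at the native locus, were competed in YPD at 37°C for 24 hours in six replicates. A genotype was kept only with ≥ 100 starting reads, and estimates < 0.5 were set to 0.5.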
As to GUUGCGUUGGCGUAAUGGUAACGGGGCUCCCUCCUAAGCAGAAGACUGGGGGUUCGAGUCCCGUGCGGAACG, the yeast fitness was not above 0.5.

GUUGCGUUGGCGUAAUGGUAACGCGUCUACCACCUAAGGAGAAGCCUGCGGGUUCGAGUCCCGUCCGGAACG: the yeast fitness was not above 0.5.

On to GUUGCGUUGGCGUAAUGGUAACGCGUCUACCUCCUAAGGAGAAGAAUGCGGGUUCGAGUCCCGUACGGAACG, for which the yeast fitness is not above 0.5.

On to GUUGCGUUGGCGUAAUGGUAACGCGUCUCCCUGCUAAGGAGUAGACGGCGGGUACGAGUCACGUACGGAACG, for which the yeast fitness is not above 0.5.

For GUUGCGUUGGCGUAAUGGUAACGCGUCUCGCUCCUAAGGAGAAGACUGCUGGUUCGAGUCCCGUAUGGAACG, the yeast fitness came out at 0.588.

On to GUUGCGUUGGCGUAAUGGUAACGCGUCUGCCUCCUAAGGAGAAGACUGCGGGUUCGAGUCUCGUACGGAACG, for which the yeast fitness was determined as 0.562.

Regarding GUUGCGUUGGCGUAAUGGUAACGAGUCUCCCUCCUAAGGAGAAGAUUGCGGGUUCGAGUCCCGCACGGAACG, the yeast fitness is not above 0.5.

As to GUUGCGUUGGCGUAAUGGUAACGCGUCUCGCUCCUAAGGAGAAGACUGCGGGUUCGAAUCCCGUACGGAACG, the yeast fitness was not above 0.5.

Consider GUUGCGUUGGCGUAAUGGUAACGCGUCUCCGUCCUAAGGGGAAGACUGCGGGUUCGAGUCCAGUACGGAACG, for which the yeast fitness was not above 0.5.

Regarding GUUGCGUUGGCGUAAUGGUAACGCGUCUCCCUGCUAAGGAGAAGACUGCGGGUUCGAGUCCCGUACAGAACG, the yeast fitness is not above 0.5.

Take GUUGCGUUGGCGUAAUGGUAACGUGUCUCACUCCUAAGGAGAAGACUGCGGCUUCGAGUCCCGUACGGAACG: the yeast fitness was not above 0.5.

With GUUGCGUUGGCGUAAUGGUAACGCGUCUCCGUCCUAAGGAGAAGACUGCGGGUUCGAGUCCCGUACGGAACG, the yeast fitness came out at 0.761.

Take GUUGCGUUGGCGUAAUGGUAACGCGUUUCCCUCCUAAGGACCAGACUGCGGGUUCGAGUCCCGUACGGAACG: the yeast fitness was not above 0.5.

As to GUUGCGUUGGCGUAAUGGUAACGCGUCUGCCUCCUCUGGCGAAGGCUGCGAGUUCGAGUCCCGUACGGAACG, the yeast fitness was found to be 0.503.

For GUUGCGUUGGCGUAAUGGUAACGCGUCUCGCCCCUAAGGAGAAGACUGCGGGUUCGAGUCCCGUACGGAACG, the yeast fitness is not above 0.5.

Turning to GUUGCGUUGGCGUAAUGGUAACGCGUGUCGCUCCUAAGGAGAAGACUGUGGGUUCGAGUUCCCUACGGAACG, the yeast fitness stood at 0.562.

For GUUGCGUUGGCGUAAUGGUAACGCGUCUCCCUGCUCAGGAGAAGACUGCGGGUUCGAGUCCCGUAUGGAACG, the yeast fitness is not above 0.5.

As for GUUGCGUUGGCGUAAUGGUAACGCGUGUCCCUCUUACGGAGAAGACUGCGGGUUUGAGUCCCGUACGGAACG, the yeast fitness was not above 0.5.

Take GUUGCGUUGGCGUAAUGGUAACGCGUAUCCCUCCUAAGGAGAAGAUUGCGGGUUCGAGUCCCGUACCGAACG: the yeast fitness is not above 0.5.

For GUUGCGUUGGCGUAAUGGUAAUGCGUCUCCCUCCUAAGGAGAAGACUGCGGGUUCGAGUCCCGUACGGAACG, the yeast fitness was 0.976.

In the case of GUUGCGUUGGCGUAAUGGUAACGCGUCUCGCUACUAAGGAGAAGACUGCGGGUUCGAGUCCCGUACGGAACG, the yeast fitness was not above 0.5.

As for GUUGCGUUGGCGUAAUGGUAACGCGUAUCCCUCCUAAGGAGAAGACUACGGGUUCGAGUCCCGUACGGAACG, the yeast fitness was found to be 0.571.

As to GUUGCGUUGGCGUAAUGGUAACGAGUCUCCCUCCUAAGAAGUAGACAGCGGGUUCGAGUGCCGUACGGAACG, the yeast fitness is not above 0.5.

Turning to GUUGCGUUGGCGUAAUGGUAACGGGUCUCUCUCCUAAGGAGAAGAGUGCGGGUUCGAGUCCCGUACGGAACG, the yeast fitness was not above 0.5.

As to GUUGCGUUGGCGUAAUGGUAACGCGUCUAUCUCCUAAGGAGAAGACUGCGGGUUCGAGUCCGGAACGGAACG, the yeast fitness is not above 0.5.

In the case of GUUGCGUUGGCGUAAUGGUAAUGCGUCUCCCUCCUAAGGAGAAGACUGCCGGUUCGAGUCCCGUACGGAACG, the yeast fitness is not above 0.5.

Regarding GUUGCGUUGGCGUAAUGGUAACGCGUCUCGCUACUAAGGAGAAGACUGCGGGUUCGAGUCCCGUACGGAGCG, the yeast fitness is not above 0.5.

On to GUUGCGUUGGCGUAAUGGUAACGAGUCUCCCUCAUAAGGAGAAGACUGCGGGUUCGAGUCCCGUACGGAACG, for which the yeast fitness was 0.563.

Regarding GUUGCGUUGGCGUAAUGGUAACGCGUGUCCCUCCUAAGGAGAAGACUGCGGGUUCGAGUCCCGUUCGUAACG, the yeast fitness amounted to 0.562.

Consider GUUGCGUUGGCGUAAUGGUAACGCGUCUCACUCCUAAGGAGAAGACUGCGGGUUCGAGUCCAGUACGGAACG, for which the yeast fitness was not above 0.5.

Take GUUGCGUUGGCGUAAUGGUAACGCGUCUCACUCCUAAGGAGAAGACUGCGGGUUCGAGUCCUGUACGGAACG: the yeast fitness worked out at 0.526.

GUUGCGUUGGCGUAAUGGUAAUGCGUCUCCCUCCUAAGGAGAAGACUGCGGGUUCGAGUCCCGUACGCAACG: the yeast fitness is not above 0.5.

Take GUUGCGUUGGCGUAAUGGUAACGAGUCUCCCUCCUAAGGAGAAGACUGCGGGUUCGAGUCCCGUACGGAACG: the yeast fitness is 0.634.

Turning to GUUGCGUUGGCGUAAUGGUAACGCGUUUCCUUCCUAAGGAGAAGACUGCGGGUUCGAGUCCCGUACGGAACG, the yeast fitness amounted to 0.652.

For the variant GUUGCGUUGGCGUAAUGGUAAUGCGUCUCCCUCGUUAGGAGAAGACUGCGGGUUCGAGUCCCGUACGGAACG, the yeast fitness was not above 0.5.

As to GUUGCGUUGGCGUAAUGGUAACGCGUCUCGCUCCUAAGGAGCAGACUGCGGGUUGGAGUCCCGUACGGAACG, the yeast fitness was not above 0.5.

Consider GUUGCGUUGGCGUAAUGGUAACGCGUCUUCCUCCUAAGGAGAAGACUGCGGGUUCAAGUCCCGUCCGGACCG, for which the yeast fitness amounted to 0.77.

As to GUUGCGUUGGCGUAAUGGUAACGCGUCUCGCUGCUAAGGAGAAGACUGCGGGUUCGAGUCCCGUAUGGAACG, the yeast fitness was not above 0.5.

(Values after the RNAGym collection of RNA variant scans (doi:10.1126/science.aae0568).)
